Columns and labels:
[1] = target: DNA topoisomerase 2-alpha (Homo sapiens) (UniProt P11388); assay: Inhibition of human recombinant topoisomerase-2 alpha assessed as conversion of super-coiled plasmid DNA pBR322 to relaxed DNA at 100 uM after 30 mins by ethidium bromide staining-based agarose gel electrophoresis relative to etoposide
[2] = target: T1, DNA topoisomerase 1 (Homo sapiens) (UniProt P11387); assay: Inhibition of human recombinant topoisomerase-1 assessed as conversion of super-coiled plasmid DNA pBR322 to relaxed DNA at 100 uM after 30 mins by ethidium bromide staining-based agarose gel electrophoresis relative to camptothecin
T1 sequence (whole entry): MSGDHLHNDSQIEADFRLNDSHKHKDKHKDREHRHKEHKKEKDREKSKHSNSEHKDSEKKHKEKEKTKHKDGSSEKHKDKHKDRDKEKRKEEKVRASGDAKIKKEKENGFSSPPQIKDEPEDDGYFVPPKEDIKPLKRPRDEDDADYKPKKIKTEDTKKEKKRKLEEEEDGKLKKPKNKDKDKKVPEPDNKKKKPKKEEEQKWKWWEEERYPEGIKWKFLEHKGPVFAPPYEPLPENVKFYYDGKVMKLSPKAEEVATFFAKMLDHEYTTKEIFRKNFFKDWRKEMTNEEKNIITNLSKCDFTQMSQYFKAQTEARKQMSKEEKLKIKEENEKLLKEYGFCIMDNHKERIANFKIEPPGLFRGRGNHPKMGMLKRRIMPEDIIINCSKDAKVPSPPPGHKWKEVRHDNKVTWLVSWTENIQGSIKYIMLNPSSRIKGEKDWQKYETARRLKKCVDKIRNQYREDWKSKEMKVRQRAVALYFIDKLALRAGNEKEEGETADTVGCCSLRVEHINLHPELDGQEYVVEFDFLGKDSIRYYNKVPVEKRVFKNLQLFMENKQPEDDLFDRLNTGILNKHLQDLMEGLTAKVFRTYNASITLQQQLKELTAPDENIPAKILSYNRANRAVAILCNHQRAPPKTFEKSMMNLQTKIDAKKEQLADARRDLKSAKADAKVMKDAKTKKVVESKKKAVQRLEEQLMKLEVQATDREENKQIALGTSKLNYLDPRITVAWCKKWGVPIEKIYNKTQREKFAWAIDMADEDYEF

MCF7 = assay: Cytotoxicity against human MCF7 cells after 2 days by CCK-8 assay; type: functional, cell-based; settings: MCF7, 48 h
How it was run: (§1)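 Cells seeded at 2~4 × 10^4 per well, grown overnight in medium with 10% FBS at 37 °C, 5% CO2. On day 2, after 4 h FBS starvation, medium replaced with medium containing graded compound concentrations. On day 4, CCK-8 added for 4 h, then absorbance read at 450 nm. IC50 from four-parameter logistic fit. Mean ± S.D. of three experiments, each run in triplicate.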

[3] = Cytotoxicity against human HCT15 cells after 2 days by CCK-8 assay; type: functional, cell-based; settings: HCT-15, 48 h; how it was run: as §1
[4] = target: DNA topoisomerase 2-alpha (Homo sapiens) (UniProt P11388); assay: Inhibition of human recombinant topoisomerase-2 alpha assessed as conversion of super-coiled plasmid DNA pBR322 to relaxed DNA at 100 uM after 30 mins by ethidium bromide staining-based agarose gel electrophoresis (reference value: 87.8%)
How it was run: (§2)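 Supercoiled pBR322 (200 ng) incubated with 1 unit human topo IIα, with or without compound, for 30 min at 30 °C. Buffer: 10 mM Tris-HCl pH 7.9, 50 mM NaCl, 5 mM MgCl2, 1 mM EDTA, 1 mM ATP, 15 μg/mL BSA. Stopped with EDTA. Run on 1% agarose in TAE at 25 V for 4 h, stained with ethidium bromide, supercoiled DNA quantified under UV.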

[5] = target: T1, DNA topoisomerase 1 (Homo sapiens); assay: Inhibition of human recombinant topoisomerase-1 assessed as conversion of super-coiled plasmid DNA pBR322 to relaxed DNA at 100 uM after 30 mins by ethidium bromide staining-based agarose gel electrophoresis (reference value: 62.9%)
How it was run: (§3)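 Relaxation of supercoiled pBR322 (100 ng) by 0.4 units recombinant human topo I, with or without compound (20 mM DMSO stocks), for 30 min at 37 °C. Buffer: 10 mM Tris-HCl pH 7.9, 150 mM NaCl, 0.1% BSA, 1 mM spermidine, 5% glycerol. Stopped with sarcosyl. Run on 1% agarose in TAE at 15 V for 7 h, stained with ethidium bromide, bands quantified under UV.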

DU-145 = assay: Cytotoxicity against human DU145 cells after 2 days by CCK-8 assay; type: functional, cell-based; settings: DU-145, 48 h; how it was run: as §1
[6] = target: DNA topoisomerase 2-alpha (Homo sapiens) (UniProt P11388); assay: Inhibition of human recombinant topoisomerase-2 alpha assessed as conversion of super-coiled plasmid DNA pBR322 to relaxed DNA at 100 uM after 30 mins by ethidium bromide staining-based agarose gel electrophoresis (reference value: 83.7%); how it was run: as §2
HeLa = assay: Cytotoxicity against human HeLa cells after 2 days by CCK-8 assay; type: functional, cell-based; settings: 48 h; how it was run: as §1
[7] = target: DNA topoisomerase 2-alpha (Homo sapiens) (UniProt P11388); assay: Inhibition of human recombinant topoisomerase-2 alpha assessed as conversion of super-coiled plasmid DNA pBR322 to relaxed DNA at 20 uM after 30 mins by ethidium bromide staining-based agarose gel electrophoresis (reference value: 42.1%); how it was run: as §2
[8] = target: T1, DNA topoisomerase 1 (Homo sapiens); assay: Inhibition of human recombinant topoisomerase-1 assessed as conversion of super-coiled plasmid DNA pBR322 to relaxed DNA at 100 uM after 30 mins by ethidium bromide staining-based agarose gel electrophoresis (reference value: 51.5%); how it was run: as §3
[9] = target: T1, DNA topoisomerase 1 (Homo sapiens); assay: Inhibition of human recombinant topoisomerase-1 assessed as conversion of super-coiled plasmid DNA pBR322 to relaxed DNA at 100 uM after 30 mins by ethidium bromide staining-based agarose gel electrophoresis (reference value: 45.2%); how it was run: as §3
[10] = target: DNA topoisomerase 2-alpha (Homo sapiens) (UniProt P11388); assay: Inhibition of human recombinant topoisomerase-2 alpha assessed as conversion of super-coiled plasmid DNA pBR322 to relaxed DNA at 100 uM after 30 mins by ethidium bromide staining-based agarose gel electrophoresis (reference value: 32.4%); how it was run: as §2
[11] = target: T1, DNA topoisomerase 1 (Homo sapiens); assay: Inhibition of human recombinant topoisomerase-1 assessed as conversion of super-coiled plasmid DNA pBR322 to relaxed DNA at 20 uM after 30 mins by ethidium bromide staining-based agarose gel electrophoresis (reference value: 25.9%); how it was run: as §3
[12] = target: DNA topoisomerase 2-alpha (Homo sapiens) (UniProt P11388); assay: Inhibition of human recombinant topoisomerase-2 alpha assessed as conversion of super-coiled plasmid DNA pBR322 to relaxed DNA at 20 uM after 30 mins by ethidium bromide staining-based agarose gel electrophoresis (reference value: 46.7%); how it was run: as §2

Sequence of DNA topoisomerase 2-alpha (Homo sapiens) (P11388 whole entry): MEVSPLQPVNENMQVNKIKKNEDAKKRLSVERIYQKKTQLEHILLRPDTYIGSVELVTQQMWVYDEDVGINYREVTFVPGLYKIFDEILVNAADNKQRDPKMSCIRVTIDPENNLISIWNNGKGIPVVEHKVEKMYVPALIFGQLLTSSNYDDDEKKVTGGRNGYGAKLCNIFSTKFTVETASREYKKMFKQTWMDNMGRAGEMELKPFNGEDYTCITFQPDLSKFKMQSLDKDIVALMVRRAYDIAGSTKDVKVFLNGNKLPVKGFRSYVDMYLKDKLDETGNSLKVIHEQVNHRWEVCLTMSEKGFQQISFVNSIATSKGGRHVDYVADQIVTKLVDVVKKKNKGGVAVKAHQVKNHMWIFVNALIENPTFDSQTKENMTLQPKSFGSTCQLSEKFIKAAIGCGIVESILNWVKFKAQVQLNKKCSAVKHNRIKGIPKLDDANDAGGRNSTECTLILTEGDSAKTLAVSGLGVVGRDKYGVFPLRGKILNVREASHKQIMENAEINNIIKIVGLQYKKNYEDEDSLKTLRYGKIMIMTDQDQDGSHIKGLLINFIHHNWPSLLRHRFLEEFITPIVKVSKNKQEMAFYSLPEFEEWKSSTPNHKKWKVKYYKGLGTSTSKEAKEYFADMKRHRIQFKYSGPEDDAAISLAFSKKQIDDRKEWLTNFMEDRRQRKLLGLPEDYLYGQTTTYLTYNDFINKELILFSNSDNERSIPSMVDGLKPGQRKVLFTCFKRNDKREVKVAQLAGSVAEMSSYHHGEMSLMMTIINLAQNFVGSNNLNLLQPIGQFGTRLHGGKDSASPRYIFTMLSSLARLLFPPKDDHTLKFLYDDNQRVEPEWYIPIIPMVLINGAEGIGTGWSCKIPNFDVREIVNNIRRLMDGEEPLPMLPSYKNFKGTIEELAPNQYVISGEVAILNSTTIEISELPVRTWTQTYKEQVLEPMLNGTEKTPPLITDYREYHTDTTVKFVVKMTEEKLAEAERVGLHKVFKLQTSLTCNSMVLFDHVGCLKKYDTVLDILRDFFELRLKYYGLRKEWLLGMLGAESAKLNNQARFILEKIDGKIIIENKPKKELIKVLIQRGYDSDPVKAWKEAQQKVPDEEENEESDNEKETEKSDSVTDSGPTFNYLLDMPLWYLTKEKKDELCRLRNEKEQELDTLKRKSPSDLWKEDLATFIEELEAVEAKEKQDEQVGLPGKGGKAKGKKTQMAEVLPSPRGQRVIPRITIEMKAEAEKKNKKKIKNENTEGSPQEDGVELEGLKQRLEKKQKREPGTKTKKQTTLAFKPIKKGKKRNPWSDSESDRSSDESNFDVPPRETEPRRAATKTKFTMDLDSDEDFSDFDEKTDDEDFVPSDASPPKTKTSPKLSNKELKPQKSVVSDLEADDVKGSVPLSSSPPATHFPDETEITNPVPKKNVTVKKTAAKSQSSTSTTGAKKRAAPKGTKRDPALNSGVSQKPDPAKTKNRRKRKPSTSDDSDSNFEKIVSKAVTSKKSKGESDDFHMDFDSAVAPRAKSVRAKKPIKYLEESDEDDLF

SMILES | Ratio [1] | IC50 (MCF7) [µM] | IC50 [3] [µM] | IC50 (DU-145) [µM] | Ratio [2] | also measured
c1ccc(-c2cc(-c3ccco3)c3oc4ccccc4c3n2)cc1 | 1.24 | – | – | – | – | fold change (FC) [2]: < 0.2
c1csc(-c2cc(-c3cccs3)c3c(n2)-c2ccccc2C3)c1 | – | > 50 | > 50 | > 50 | – | inhibition [4]: 9.8%; inhibition [5]: 4.7%
c1coc(-c2cc(-c3cccs3)c3c(n2)-c2ccccc2C3)c1 | 1 | > 50 | 23.6 | > 50 | < 0.2 | inhibition [6]: 83.9%; IC50 (HeLa): > 50 µM; inhibition [7]: 79.6%; inhibition [8]: 2%
c1ccc(-c2cc(-c3ccccn3)c3c(n2)-c2ccccc2C3)nc1 | – | – | – | – | – | inhibition [9]: 6.2%; inhibition [10]: 10.2%
c1cncc(-c2cc(-c3ccncc3)c3c(n2)-c2ccsc2CC3)c1 | < 0.2 | – | – | – | 0.49 | –
c1ccc(-c2cc(-c3cccs3)c3c(n2)-c2ccccc2C3)nc1 | – | 11 | 9.1 | 6.7 | – | inhibition [9]: 58.5%; inhibition [10]: 9%; IC50 (HeLa): 20.5 µM; inhibition [11]: 12%
c1ccc(-c2cc(-c3cccnc3)c3c(n2)-c2ccsc2CC3)cc1 | < 0.2 | – | – | – | 1.15 | –
c1csc(-c2cc(-c3ccsc3)c3c(n2)-c2ccccc2C3)c1 | 1.14 | > 50 | > 50 | > 50 | < 0.2 | inhibition [12]: 0%; inhibition [4]: 100%; inhibition [5]: 10.1%
c1ccc(-c2cc(-c3ccsc3)nc3c2Cc2ccccc2-3)cc1 | 0.83 | > 50 | > 50 | > 50 | < 0.2 | inhibition [12]: 0%; inhibition [4]: 72.5%; inhibition [5]: 0.5%
c1ccc2c(c1)Cc1c(-c3ccoc3)cc(-c3ccsc3)nc1-2 | 1.15 | > 50 | 20.6 | > 50 | < 0.2 | inhibition [6]: 95.9%; IC50 (HeLa): > 50 µM; inhibition [7]: 10.9%; inhibition [8]: 1.2%
c1ccc(-c2cc(-c3ccsc3)c3c(n2)-c2ccccc2C3)nc1 | – | – | – | – | – | inhibition [4]: 15%; inhibition [5]: 1.1%
c1ccc(-c2cc(-c3ccccn3)nc3c2oc2ccccc23)cc1 | < 0.2 | – | – | – | 1.15 | –
c1ccc(-c2cc(-c3ccco3)c3c(n2)-c2ncccc2CC3)nc1 | < 0.2 | – | – | – | 1.25 | –
c1coc(-c2cc(-c3ccsc3)nc3c2Cc2ccccc2-3)c1 | 1 | > 50 | 31.6 | > 50 | < 0.2 | inhibition [6]: 84.1%; IC50 (HeLa): > 50 µM; inhibition [7]: 68.5%; inhibition [8]: 2.8%
c1ccc(-c2cc(-c3cccnc3)nc3c2COc2ccccc2-3)nc1 | < 0.2 | – | – | – | 1.58 | –
c1ccc(-c2cc(-c3ccco3)c3c(n2)-c2ccccc2C3)nc1 | – | – | – | – | – | inhibition [9]: 0.6%; inhibition [10]: 17.7%
c1csc(-c2cc(-c3ccoc3)c3c(n2)-c2ccccc2C3)c1 | 1.19 | > 50 | 34.6 | 37.3 | < 0.2 | inhibition [6]: 100%; IC50 (HeLa): > 50 µM; inhibition [7]: 66.7%; inhibition [8]: 1.7%
c1csc(-c2cc(-c3ccoc3)c3c(n2)-c2ccccc2CC3)c1 | < 0.2 | – | – | – | 0.53 | –
